Experimental data from ChEMBL document CHEMBL1137561 (J Med Chem, 2007).

Assays:
[1] = Cytotoxicity against MT4 cells after 4 days by MTT method; type: cell-based; conditions: human
Method in brief: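 Mock-infected (noninfected) MT-4 cells, run in parallel with the antiviral test. Viable cells read by the MTT tetrazolium colorimetric method. […] Means ± SD from at least two experiments. The top concentration was limited where compounds precipitated in the culture medium.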

[2] = tested on: Human immunodeficiency virus 1; test: Antiviral activity against HIV1 with reverse transcriptase Y181C mutation in MT4 cells assessed as inhibition of viral induced cytopathic effect by MTT method; type: functional, organism-based; conditions: Human immunodeficiency virus 1, MT4
Method in brief: (§1)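 MT-4 cells infected with the HIV-1 NNRTI-resistant mutant strain. Viable cells scored at day 5 post-infection by the MTT tetrazolium colorimetric method. […] Values are means ± SD from at least two experiments.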

[3] = tested on: Human immunodeficiency virus 1; test: Antiviral activity against HIV1 NL43 in MT4 cells assessed as inhibition of viral induced cytopathic effect after 5 days by MTT method; conditions: Human immunodeficiency virus 1, NL43, MT4, 120 h
[4] = Resistance index, Ratio of EC50 for drug-resistant HIV1 with RT Y181C mutation in MT4 cells to EC50 for HIV1 NL43 in MT4 cells
[5] = tested on: Human immunodeficiency virus 1; test: Antiviral activity against HIV1 with reverse transcriptase K103N mutation in MT4 cells assessed as inhibition of viral induced cytopathic effect by MTT method; type: functional, organism-based; conditions: Human immunodeficiency virus 1, MT4; method in brief: as §1
[6] = Resistance index, Ratio of EC50 for drug-resistant HIV1 with RT IRLL98 mutation in MT4 cells to EC50 for HIV1 NL43 in MT4 cells
[7] = tested on: Human immunodeficiency virus 1; test: Antiviral activity against HIV1 with reverse transcriptase IRLL98 mutation in MT4 cells assessed as inhibition of viral induced cytopathic effect by MTT method; type: functional, organism-based; conditions: Human immunodeficiency virus 1, MT4
[8] = target: Human immunodeficiency virus type 1 reverse transcriptase (Human immunodeficiency virus 1, UniProt Q72547, K103N); test: Inhibition of HIV1 reverse transcriptase K103N mutant
[9] = target: Human immunodeficiency virus type 1 reverse transcriptase (Human immunodeficiency virus 1, UniProt Q72547, L100I); test: Inhibition of HIV1 reverse transcriptase L100I mutant
[10] = target: Human immunodeficiency virus type 1 reverse transcriptase (Human immunodeficiency virus 1, UniProt Q72547, Y188L); test: Inhibition of HIV1 reverse transcriptase Y188L mutant
[11] = tested on: Human immunodeficiency virus 1; test: Resistance index, ratio of Ki for HIV1 reverse transcriptase Y181I mutant to Ki for wild type HIV1 3B reverse transcriptase
Method in brief: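 Initial velocities came from radioactive nucleotide incorporation into poly(rA)/oligo(dT) 10:1, sampled every 2 min. Inhibitor spanned 0.2–5 Ki, with Lineweaver-Burk and Dixon plots. Fold-resistance is Ki mutant / Ki wild type.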

[12] = target: Human immunodeficiency virus type 1 reverse transcriptase (Human immunodeficiency virus 1, UniProt Q72547, V179D); test: Inhibition of HIV1 reverse transcriptase V179D mutant
[13] = target: Human immunodeficiency virus type 1 reverse transcriptase (Human immunodeficiency virus 1, UniProt Q72547); test: Inhibition of wild type HIV1 3B reverse transcriptase
[14] = Selectivity index, ratio of CC50 for MT4 cells to EC50 for HIV1 NL43 infected MT4 cells; type: functional
[15] = Resistance index, Ratio of EC50 for drug-resistant HIV1 with RT K103N mutation in MT4 cells to EC50 for HIV1 NL43 in MT4 cells
[16] = tested on: Human immunodeficiency virus 1; test: Antiviral activity against HIV1 with reverse transcriptase Y188L mutation in MT4 cells assessed as inhibition of viral induced cytopathic effect by MTT method; type: functional, organism-based; conditions: Human immunodeficiency virus 1, MT4
Method in brief: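 MT-4 cells infected with the HIV-1 NNRTI-resistant mutant strain. Viable cells scored at day 5 post-infection by the MTT tetrazolium colorimetric method. Values are means ± SD from at least two experiments.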

[17] = target: Human immunodeficiency virus type 1 reverse transcriptase (Human immunodeficiency virus 1, UniProt Q72547, V106A); test: Inhibition of HIV1 reverse transcriptase V106A mutant
[18] = Inhibition of HIV1 reverse transcriptase Y1811 mutant; parameters: species or system Human immunodeficiency virus 1
Method in brief: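 Recombinant HIV-1 RT Y181I mutant, purified to >95%, 10 min preincubation with inhibitor. Radioactive nucleotide incorporation into poly(rA)/oligo(dT) 10:1 was followed at varied nucleotide substrate levels, sampling every 2 min for initial velocities. Inhibitor spanned 0.2–5 Ki. Ki came from Lineweaver-Burk and Dixon plots. Means ± SD of at least three experiments.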

[19] = Resistance index, Ratio of EC50 for drug-resistant HIV1 with RT Y188L mutation in MT4 cells to EC50 for HIV1 NL43 in MT4 cells

Structure (SMILES)	CC50 at 96 h [1] [nM]	EC50 [2] [nM]	EC50 [3] [nM]	Ratio EC50 [4]	EC50 [5] [nM]	Ratio EC50 [6]	EC50 [7] [nM]	Ki [8] [nM]	Ki [9] [nM]	Ki [10] [nM]	Ratio Ki [11]	Ki [12] [nM]	Ki [13] [nM]	Ratio CC50/EC50 [14]	Ratio EC50 [15]	EC50 [16] [nM]	Ki [17] [nM]	Ki [18] [nM]	Ratio EC50 [19]
Cc1c(C(C)c2c(F)cccc2F)nc(SC2CCCC2)[nH]c1=O (stereo unspecified)	> 3000	97	1	97	225	120	120	30	300	1400	180	250	5	>3000	225	> 3000	500	900	
CCc1c(C(C)c2c(F)cccc2F)nc(N(C)C)[nH]c1=O (stereo unspecified)	> 81000	100	2	50	250	440	880	2000	4000	10000	100	30	50	>40500	125	550	60	5000	275
Cc1c(C(C)c2c(F)cccc2F)nc(N2CCOCC2)[nH]c1=O (stereo unspecified)	> 74000	90	2	45	390	25	50	3300	10000	5500		> 20000	3	>37000	195	560	500	> 20000	280
CCCNc1nc(C(C)c2c(F)cccc2F)c(C)c(=O)[nH]1 (stereo unspecified)	35000	60	3	20	370	30	90	470	310	3110	125		40	11667	125	> 10000	40	5020	
Cc1c(C(C)c2c(F)cccc2F)nc(N2CCCCC2)[nH]c1=O (stereo unspecified)	> 75000	70	7	10	520	9	60	600	2000	3500		10	70	>10714	74	390	20	> 20000	56
CN(C)c1nc(Cc2c(F)cccc2F)cc(=O)[nH]1	> 94000	3600	23	156	> 10000	87	2000	3000	10000	30000	37	5000	80	>4087		> 10000	500		
O=c1cc(Cc2c(F)cccc2F)nc(N2CCSCC2)[nH]1	> 77000	> 10000	35		> 10000		> 10000	1500	10000	1000	2	5000	200	>2200		> 10000	500	400	
